A short description of data set [1]: Sub-acute toxicity in Kunming mouse assessed as hepatocellular condensation of liver at 50 mg/kg, po administered as single dose every other day for 14 days by H and E staining based assay. The class given is organism-based. The conditions noted are these: in vivo, 336 h, time 14 day.
A short description of data set [2]: Sub-acute toxicity in Kunming mouse assessed as edema in proximal tubule at 50 mg/kg, po administered as single dose every other day for 14 days by H and E staining based assay. The conditions noted are these: in vivo, 336 h, time 14 day. The class given is organism-based. The method, boiled down:
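Kunming mice, n = 4 per sex, fasted 12 h. Dosed orally on D0, D2, D4, D6, D8, D10 and D12; controls received an equal volume of vehicle. Weighed before each dose. Killed at D14; heart, liver, spleen, lung and kidney taken for haematoxylin and eosin staining.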

Data set [3] in a line: Sub-acute toxicity in Kunming mouse assessed as ballooning degeneration of liver at 50 mg/kg, po administered as single dose every other day for 14 days by H and E staining based assay. The class given is organism-based. The conditions noted are these: in vivo, 336 h, time 14 day.
A short description of data set [4]: Sub-acute toxicity in Kunming mouse assessed as congestion in hepatic central vein at 50 mg/kg, po administered as single dose every other day for 14 days by H and E staining based assay. The format is organism-based. Particulars: in vivo, 336 h, time 14 day.
A short description of data set [5]: Sub-acute toxicity in Kunming mouse assessed as hydropic degeneration of hepatocytes at 50 mg/kg, po administered as single dose every other day for 14 days by H and E staining based assay. The conditions noted are these: in vivo, 336 h, time 14 day. The class given is organism-based.
Data set [6] is described as follows: Cmax in male Kunming mouse at 50 mg/kg, po by LC-MS/MS analysis. The conditions noted are these: in vivo. The class given is ADME, organism-based. More on the design: route oral, dose 50 mg/kg. In short, it runs like this:
(§1)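 Male Kunming mice, ten in total, split into five groups; single oral dose in PEG 400/normal saline (70/30, v/v). Blood taken from submandibular or saphenous vein into K2EDTA tubes at 0.25, 0.5, 1, 2, 4, 8, 24, 48, 72 h. Plasma spun at about 4 °C and kept at -70 °C. Acetonitrile precipitation with dexamethasone internal standard, then LC-MS/MS against plasma standard curves.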

Data set [7] can be described thus: Half-life in male Kunming mouse at 50 mg/kg, po by LC-MS/MS analysis. Particulars: in vivo. The class given is ADME, organism-based. In short, it runs like this: as §1
Data set [8] can be described thus: Tmax in male Kunming mouse at 50 mg/kg, po by LC-MS/MS analysis. The format is ADME, organism-based. Particulars: in vivo. In short, it runs like this: as §1
The nature of data set [9]: AUC (0 to infinity) in male Kunming mouse at 50 mg/kg, po by LC-MS/MS analysis. Also on record: route oral, time infinity, dose 50 mg/kg. Particulars: in vivo. The format is ADME, organism-based. The method, boiled down:
as §1

Data set [10] is described as follows: MRT (0 to infinity) in male Kunming mouse at 50 mg/kg, po by LC-MS/MS analysis. Particulars: in vivo. The class given is ADME, organism-based. In short, it runs like this:
as §1

Data set [11] is described as follows: AUC (0 to t) in male Kunming mouse at 50 mg/kg, po by LC-MS/MS analysis. The class given is ADME, organism-based. Also on record: dose 50 mg/kg. The conditions noted are these: in vivo. The method, boiled down:
as §1

Data set [12] is described as follows: Cmax in male Kunming mouse at 2 mg/kg, po by LC-MS/MS analysis. The class given is ADME, organism-based. More on the design: route oral, dose 2 mg/kg. Particulars: in vivo. In short, it runs like this: as §1
The nature of data set [13]: Tmax in male Kunming mouse at 2 mg/kg, po by LC-MS/MS analysis. The conditions noted are these: in vivo. The class given is ADME, organism-based. In short, it runs like this: as §1
The nature of data set [14]: Half-life in male Kunming mouse at 2 mg/kg, po by LC-MS/MS analysis. Particulars: in vivo. The format is ADME, organism-based. The method, boiled down: as §1
The nature of data set [15]: MRT (0 to infinity) in male Kunming mouse at 2 mg/kg, po by LC-MS/MS analysis. The class given is ADME, organism-based. Particulars: in vivo. In short, it runs like this:
as §1

Data set [16] in a line: AUC (0 to infinity) in male Kunming mouse at 2 mg/kg, po by LC-MS/MS analysis. The format is ADME, organism-based. Also on record: time infinity, route oral, dose 2 mg/kg. The conditions noted are these: in vivo. The method, boiled down:
as §1

Data set [17] is described as follows: AUC (0 to t) in male Kunming mouse at 2 mg/kg, po by LC-MS/MS analysis. More on the design: dose 2 mg/kg. Particulars: in vivo. The format is ADME, organism-based. In short, it runs like this: as §1
The nature of data set [18]: Sub-acute toxicity in female Kunming mouse assessed as increase in body weight at 50 mg/kg, po administered once every second day for 14 days. The class given is organism-based. Particulars: in vivo, 336 h, time 14 day.
A short description of data set [19]: Sub-acute toxicity in male Kunming mouse assessed as increase in body weight at 50 mg/kg, po administered once every second day for 14 days. The format is organism-based. The conditions noted are these: in vivo, 336 h, time 14 day.
The nature of data set [20]: Acute toxicity in female Kunming mouse assessed as change in body weight at 500 mg/kg, ig measured for 1 week. The format is organism-based. Particulars: in vivo, po, 168 h, time 1 weeks.
A short description of data set [21]: Acute toxicity in Kunming mouse assessed as induction of abnormal behaviors by measuring lethargy at 500 mg/kg, ig. The format is organism-based. The conditions noted are these: in vivo, po.
Data set [22] can be described thus: Acute toxicity in male Kunming mouse assessed as change in body weight at 500 mg/kg, ig measured for 1 week. The class given is organism-based. The conditions noted are these: in vivo, po, 168 h, time 1 weeks.
Data set [23] in a line: Acute toxicity in Kunming mouse assessed as induction of abnormal behaviors by measuring clonic convulsion at 500 mg/kg, ig. The format is organism-based. Particulars: in vivo, po.
Data set [24] can be described thus: Acute toxicity in Kunming mouse assessed as induction of abnormal behaviors by measuring anorexia at 500 mg/kg, ig. The format is organism-based. Particulars: in vivo, po.
Data set [25] in a line: Acute toxicity in Kunming mouse assessed as death at 250 mg/kg, ig measured for 1 week relative to control. The format is organism-based. Particulars: in vivo, po, 168 h, time 1 weeks. In short, it runs like this: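 Kunming mice of 10-12 g, 12 per group (6 male, 6 female), fasted 12 h. Single intragastric dose of a suspension in 5% CMC-Na. Deaths, behaviour (lethargy, clonic convulsion, anorexia, ruffled fur) and body weight followed for one week and compared with vehicle controls.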

For the next data set, the species on record is Rattus norvegicus. Briefly: Hypouricemic activity in rat model of xanthine/potassium oxonate-induced acute hyperuricemia assessed as decrease in serum uric acid level relative to control. Also on record: scale not given: the % may be the effect or the level left. The format is functional.
In data set [26] the test system is Mus musculus. Put plainly: Hypouricemic activity in Kunming mouse model of xanthine/potassium oxonate-induced acute hyperuricemia assessed as decrease in serum uric acid level at 2 mg/kg administered 3 hrs prior to xanthine/potassium oxonate and measured after 6 hrs relative to control. The conditions noted are these: time 9 hrs. More on the design: scale not given: the % may be the effect or the level left. The format is functional. In short, it runs like this:
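Male Kunming mice, hyperuricemia induced by intragastric xanthine plus subcutaneous potassium oxonate (0.2 mL each). […] Groups: normal vehicle, untreated model, active control, test. Serum uric acid measured. Decrease ratio = (model SUA − compound SUA)/(model SUA − vehicle SUA).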

Data set [27] relates to Mus musculus. Put plainly: Potency index, ratio of lesinurad to test compound for hypouricemic activity in Kunming mouse model of xanthine/potassium oxonate-induced acute hyperuricemia assessed as decrease in serum uric acid level at 2 mg/kg administered 3 hrs prior to xanthine/potassium oxonate and measured after 6 hrs. The class given is functional.

As a reminder, the Cmax is the highest concentration seen after dosing. Broadly, the half-life is how long it takes for the measured level to halve. Broadly, the Tmax is the time at which the peak concentration occurs. The AUC(0-inf) is the area under the concentration-time curve extrapolated to infinity. Usually MRT inf stands for a mean duration of stay, worked out from the concentration-time curve. Broadly, the AUC(0-t) is the area under the concentration-time curve up to a stated or last time point. For the molecule `O=C(O)CSc1nnc(Br)n1-c1ccc(C2CC2)c2ccccc12`, the Activity entry in data set [1] is recorded as “Toxic”; in data set [2] it was “Toxic”; in data set [3] it was “Toxic”; in data set [4], “Toxic”; in data set [5], “Toxic”; in data set [18], “Non-Toxic”. The Activity entry in data set [19], in [20], in [21], in data set [22], in [23] and in [24] was “Non-Toxic” throughout. In addition, the Activity entry in data set [25] is given as “Toxic”; in the data set filed under Rattus norvegicus, 52.99%; in the data set with Mus musculus [26], 27.06%. Also, the Cmax in [6] is 26500 ng/mL; in [12], 1500 ng/mL. In addition, the figures for the half-life in data set [7] and in data set [14] were 7.46 h and 3.08 h, respectively. The figures for the Tmax in [8] and in data set [13] were 1 h and 0.667 h, respectively. Further, the AUC(0-inf) in data set [9] came out at 145000 ng·h/mL; in data set [16] it was 7120 ng·h/mL. Also, the mean residence time (MRT inf) amounted to 6.35 h in data set [10] and 5.09 h in data set [15]. Further, the AUC(0-t) in data set [11] is 144000 ng·h/mL; in [17] it was 7080 ng·h/mL.
`CC(Sc1nc2ncccc2n1-c1ccc(C#N)c2ccccc12)C(=O)O` (centres undefined): in the data set on Mus musculus [26], the Activity is on record as 95.01%. Moreover, the Ratio in the data set with Mus musculus [27] amounted to 2.8.

Values taken from ChEMBL document CHEMBL4665798, “Novel Human Urate Transporter 1 Inhibitors as Hypouricemic Drug Candidates with Favorable Druggability” (J Med Chem, 2020).
